Source: PubChem (several laboratories)
APP 5'UTR act: APP 5'UTR luciferase reporter activation. AID 1276. activation, % at 2 µM. 190,000 compounds, 1% hits. SH-SY5Y APP 5'UTR luciferase reporter, luminescence; zero percent = DMSO vehicle wells;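 active = activation above a set limit, based on mean plus 3 SD of controls, cut at about 140% in these data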
STAT1 blocker: STAT1 signaling inhibition; NIH 3T3 STAT1-luciferase reporter, IFN-gamma, luminescence; 200,000 compounds, 0.35% hits; inhibition, % at 5.5 µM;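 active = inhibition above a set limit, the mean inhibition across all tested compounds plus 3 SD, cut at about 34% in these data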
STAT3 inh-1: STAT3 signaling inhibition | U3A cells, IL-6 STAT3-luciferase reporter, luminescence; host cell line lacks STAT1 | inhibition, % at 5.5 µM | 190,000 compounds, 0.89% hits;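 active = inhibition above the mean inhibition across all screened compounds plus 3 SD, cut at about 44% in these data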
STAT3 activator: increases IL-6 driven STAT3 reporter signal | activation (% of control), % at 5.6 µM | U3A cells, IL-6 STAT3-luciferase reporter, luminescence; 100% = signal with IL-6 EC80 alone | 190,000 compounds, 0.91% hits;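 active = activation above the screen-wide mean of compound activation plus 3 SD, cut at about 130% in these data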
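Detection: reporter luminescence signal / Assay system: STAT1-lacking human U3A cells, STAT3 luciferase reporter / Incubation: compound pre-incubation 1 h before IL-6, then 6 h stimulation at 37 °C / Control set: IL-6-only high control / Read-out: % activation relative to IL-6 control / Probe or stimulus: Interleukin-6, 33 ng/mL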
NF-kB neuron act: NF-kB expression increase, human neuronal cells. NF-kB reporter expression; hits give high values. fold change at 12.5 µM. 190,000 compounds, 1.6% hits; in the data active = fold change above about 3.3
STAT1 act: increases IFN-gamma driven STAT1 reporter signal; 200,000 compounds, 2.6% hits; activation (% of control), % at 5.5 µM; NIH 3T3 STAT1-luciferase reporter, luminescence; 100% = IFN-gamma alone, no compound;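 active = activation above the screen-wide mean activation plus 3 SD, cut at about 130% in these data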
STAT3 inh-2: STAT3 inhibition, confirmation assay; shares compounds with STAT3 inh-1; U3A cells, IL-6 STAT3 luciferase reporter, luminescence; cell line lacks STAT1; inhibition, % at 5.7 µM; 1,200 compounds, 45% hits; AID 1265;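 active = inhibition above the hit cutoff computed for the primary STAT3 screen, cut at about 44% in these data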
NFkB inh 2: NF-kappaB inhibition in STAT3 inhibitor counter-screen; shares compounds with STAT3 inh-1; HEK293T NF-kB luciferase reporter, TNF-alpha induced; inhibition, % at 5.7 µM; 1,200 compounds, 36% hits;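 active = inhibition above the mean of solvent-only control wells plus 3 SD, cutoff set per campaign, cut at about 13% in these data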
STAT1 inh STAT3c: counter-screen for STAT3 inhibitors: STAT1 inhibition; shares compounds with STAT3 inh-1; NIH 3T3 STAT1-luciferase reporter, IFN-gamma induced, luminescence; inhibition, % at 5.7 µM; 1,200 compounds, 27% hits; AID 1317;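 active = inhibition above the mean plus 3 SD of solvent-only control wells, limit set per screening run, cut at about 16% in these data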
Hits are given with their value; i = inactive; nt = no result shown. Rows were chosen to be rich in hits. Some 5.1% of all compounds tested hit in one or more screens of this group.

SMILES	APP 5'UTR act	STAT1 blocker	STAT3 inh-1	STAT3 activator	NF-kB neuron act	STAT1 act	STAT3 inh-2	NFkB inh 2	STAT1 inh STAT3c
Cc1c(C#N)c(O)n(CCO)c(=O)c1N=Nc1ccc(S(N)(=O)=O)cc1	i	i	i	i	i	i	nt	nt	nt
O=c1c(Cc2ccccc2)c(O)ccn1CCc1cnc[nH]1	i	i	i	i	i	i	nt	nt	nt
CC(C)CC(=O)NNC(=O)C(C)C	i	i	i	i	i	i	nt	nt	nt
CC(NC(=O)C(c1ccccc1)c1ccccc1)C(=O)N1CCCCC1 (centres undefined)	i	i	i	i	i	i	nt	nt	nt
C[n+]1c2n(c3ccccc31)N=C(c1ccc(-c3ccccc3)cc1)CS2	i	i	66.0	i	i	i	i	i	29.0
O=S(=O)(c1ccc(F)cc1)n1ccc(-c2cccc(OCc3ccc(Cl)cc3Cl)c2)n1	i	i	i	i	i	i	nt	nt	nt
Cc1ccc(C)c(N2CCN(C(=O)C3CCN(S(=O)(=O)c4cccc5nsnc45)CC3)CC2)c1	i	i	i	i	i	i	nt	nt	nt
Cc1[nH]c2ccccc2c1C(=O)CSc1nc2ccccc2c(=O)n1CCCN1CCOCC1	i	i	i	i	i	i	nt	nt	nt
Cc1csc(NC(=O)c2cc3c(s2)CCCC3)n1	165	i	86	i	i	i	55	i	i
N=c1c2c(n(Cc3ccc(Br)cc3)c3c1CCC3)CCCC2	i	i	63	i	i	i	49	i	22
Cc1nc(-c2ccc(NC(=O)c3ccccc3)cc2)cs1	184	i	71	i	7.5	i	i	i	i
Cc1c(C(C)C)c(=O)n(-c2ccc(S(=O)(=O)NC3CCCCC3)cc2)n1C	i	i	53	i	i	i	59	14	21
COc1ccc(-c2noc(CCC(=O)O)n2)cc1	i	i	i	i	i	i	nt	nt	nt
Cn1c(N=Nc2ccccc2)nc2ccccc21	180	i	51	i	3.6	131	i	i	i
CC(=O)c1sc(NC(=O)C2COc3ccccc3O2)nc1C (centres undefined)	i	i	74	i	i	i	i	i	i
C=CC[n+]1c(-c2ccc(C)cc2)csc1Nc1ccc(NC(C)=O)cc1	i	i	63	i	i	i	52	18	i
O=C(Nc1cccnc1)c1ccc2c(c1)C(=O)N(CC1CCCO1)C2=O (centres undefined)	i	i	i	i	i	i	nt	nt	nt
Cc1ccc(Cn2ncc3c(N4CCN(Cc5ccc(Cl)cc5)CC4)ncnc32)cc1	i	i	54	i	i	i	49	25	i
CCN(CC)c1ccc(/C=N\NC(N)=O)cc1	i	i	i	i	i	i	nt	nt	nt
CCOc1ccc(N/C=C/C(=O)c2ccccc2)c([N+](=O)[O-])c1	157	i	85	i	i	i	59	45	i
COc1cccc(-n2c(=O)c3c(C)c(C(=O)N(C)C)sc3n(CC(=O)NCC3CCCO3)c2=O)c1 (centres undefined)	i	i	i	i	i	i	nt	nt	nt
COc1cc(/C=N\n2nnnc2N)ccc1OCc1ccc(F)cc1	i	i	i	i	i	i	nt	nt	nt
CS(=O)(=O)Nc1ccc(C2=NN(S(C)(=O)=O)C(c3ccc4nccnc4c3)C2)cc1 (centres undefined)	i	i	i	i	i	i	nt	nt	nt
COc1ccccc1C/C(N)=N/OC(=O)c1cccs1	i	i	i	i	i	i	nt	nt	nt
COc1ccc(-n2cc(C(=O)c3ccccc3O)cn2)cc1	236.3	i	65.4	i	3.94	i	i	i	i
SMILES	APP 5'UTR act	STAT1 blocker	STAT3 inh-1	STAT3 activator	NF-kB neuron act	STAT1 act	STAT3 inh-2	NFkB inh 2	STAT1 inh STAT3c
c1ccc2c(c1)Cn1nnnc1-2	i	i	i	i	i	i	nt	nt	nt
Cc1ccc2occ(/C=C/C(=O)c3ccccc3O)c(=O)c2c1	i	i	i	i	i	i	nt	nt	nt
CC(=O)Nc1ccc(-c2csc(Nc3ccc(Cl)cn3)n2)cc1	i	i	52	i	i	i	46	i	i
O=C(Nc1ccccn1)c1onc2c1CCCC2	150	i	69	i	i	i	53	16	i
Cc1cc(C(=O)Nc2nc3c(s2)CCCC3)cs1	i	i	52	i	6.4	136	i	i	i
COc1cc(NC(=O)c2ccc([N+](=O)[O-])o2)ccc1NC(=O)c1cccs1	i	i	43.6	i	i	i	i	i	i
COc1ccc(-c2cc(C(=O)OCC(=O)NC(C)C)c3ccccc3n2)cc1	i	i	i	i	i	i	nt	nt	nt
CC(=O)Nc1ccc(SCC(=O)N(C)C2CCS(=O)(=O)C2)cc1 (centres undefined)	i	i	i	i	i	i	nt	nt	nt
Cc1nc(C)c(C(=O)Nc2ccc(Oc3ccccc3)cc2)o1	i	i	55.1	i	i	i	i	i	i
COc1ccc(-c2cc(=O)c3cc(F)ccc3[nH]2)cc1	i	i	i	i	i	i	nt	nt	nt
Cn1c2ccccc2c2ncn(Cc3ccco3)c(=O)c21	i	i	i	i	i	i	nt	nt	nt
Cc1ccc(CN=C2Nc3ccccc3CS2)cc1	143	i	59	i	6.8	i	i	i	i
O=C(NNC(=O)c1ccc(NC(=O)c2ccccc2)cc1)c1ccccc1	i	i	i	i	i	i	nt	nt	nt
COc1ccccc1-c1nnc(SCC(=O)Nc2ccc(S(N)(=O)=O)cc2)n1C	i	i	i	i	i	i	nt	nt	nt
COc1ccccc1NC(=O)/C(=N/OCc1ccc(F)cc1)C(C)=O	i	i	i	i	i	i	nt	nt	nt
O=C1c2ccccc2-c2nnc(-c3ccccc3)cc21	i	i	52	i	3.3	i	55	33	16
Cc1ccc(NC(=O)C(Cc2ccccc2)NC(=O)c2ccco2)cc1 (centres undefined)	i	i	i	i	i	i	nt	nt	nt
Cc1ccc(C(=O)Nc2ccc(Cl)cn2)cc1	172	i	56	i	6.6	i	i	i	i
Cc1ccc2nc(-c3ccccc3N)[nH]c2c1	198	i	67	i	i	i	i	i	i
COc1ccc2c(c1)c(=O)oc1cc(OCC(=O)N3CCc4ccccc4C3)ccc12	nt	i	i	i	i	i	nt	nt	nt
Cc1cccc2cc3c(N)c(C(=O)N4CCc5ccccc54)sc3nc12	i	i	i	i	i	i	nt	nt	nt
Cc1ccc(SCc2cn3c(C)csc3n2)cc1	199	i	54	i	5.7	i	i	i	i
CCCCOc1ccc(Br)cc1CSC(=N)N	i	i	58	i	i	i	71	25	21
